Experimental data: ChEMBL document CHEMBL1255300, “Pharmacodynamics of the antibacterial effect and emergence of resistance to tomopenem, formerly RO4908463/CS-023, in an in vitro pharmacokinetic model of Staphylococcus aureus infection” (Antimicrob Agents Chemother, 2008)
Values after ≈ are worked out from the molar mass of the structure shown. Active and inactive are the calls of the source. The calls are words filed in the database; no cut-off is given here.

How the values were obtained:
[1] = system: Staphylococcus aureus; assay: AUBKC (0 to 24 hrs) in methicillin-resistant Staphylococcus aureus 33827 infected in in vitro pharmacokinetic model at 750 mg, iv every 8 hrs using 10^6 CFU/ml inoculum; assay type: functional
Outline: (§1)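 Single-compartment dilutional in vitro PK model at 37°C in 10% Mueller-Hinton broth, stirred, flow 132 ml/h. […] Inoculum 10^6 CFU/ml added 45 min before dosing, or 10^8 CFU/ml run overnight. Viable counts with β-lactamase neutralisation. AUBKC by log-linear trapezoidal rule, at least triplicate.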

[2] = system: Staphylococcus aureus; assay: AUBKC (0 to 24 hrs) in methicillin-resistant Staphylococcus aureus 33820 infected in in vitro pharmacokinetic model at 1500 mg, iv every 8 hrs using 10^6 CFU/ml inoculum; assay type: functional; outline: as §1
[3] = system: Staphylococcus aureus; assay: Antibacterial activity against methicillin-resistant Staphylococcus aureus 33827 infected in in vitro pharmacokinetic model assessed as reduction in viable count at 750 mg, iv every 8 hrs measured after 48 hrs using 10^8 CFU/ml inoculum; assay type: functional
Outline: (§2)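 Single-compartment dilutional in vitro PK model, 10% Mueller-Hinton broth, 37°C, stirred, dilution 132 ml/h. […] Inoculum 10^6 CFU/ml (added 45 min pre-dose) or 10^8 CFU/ml (run overnight). Viable counts by spiral plating, beta-lactamase neutralization, detection limit 10^2 CFU/ml. At least triplicate.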

[4] = system: Staphylococcus aureus; assay: Antibacterial activity against methicillin-resistant Staphylococcus aureus 33815 infected in in vitro pharmacokinetic model assessed as reduction in viable count at 1500 mg, iv every 8 hrs measured after 12 hrs using 10^8 CFU/ml inoculum; assay type: functional
Outline: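 PK model at 37°C in 10% MHB. […] A 0.5 McFarland suspension (1 ml) was added and the model run overnight to reach 10^8 CFU/ml before dosing. Counts were spiral-plated on nutrient agar with β-lactamase. Change in log CFU/ml was measured from time 0; at least triplicate.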

[5] = system: Staphylococcus aureus; assay: Antibacterial activity against methicillin-resistant Staphylococcus aureus 33827 by broth dilution method; assay type: functional
Outline: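 Standard CLSI broth dilution MIC.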

[6] = system: Staphylococcus aureus; assay: Antibacterial activity against methicillin-sensitive Staphylococcus aureus 5956 by 10% MH broth method; assay type: functional
Outline: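 Broth dilution per CLSI, but in 10% Mueller-Hinton broth using nondoubling dilutions.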

[7] = system: Staphylococcus aureus; assay: Antibacterial activity against methicillin-resistant Staphylococcus aureus 33815 by 10% MH broth method; assay type: functional
Outline: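 Broth dilution MIC per CLSI but in 10% Mueller-Hinton broth, using nondoubling dilutions.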

[8] = system: Staphylococcus aureus; assay: Antibacterial activity against methicillin-resistant Staphylococcus aureus 33922 infected in in vitro pharmacokinetic model assessed as time required to 99.9% killing at 750 mg, iv every 8 hrs using 10^8 CFU/ml inoculum; assay type: functional
[9] = system: Staphylococcus aureus; assay: Antibacterial activity against methicillin-resistant Staphylococcus aureus 33827 infected in in vitro pharmacokinetic model assessed as time required to 99.9% killing at 750 mg, iv every 8 hrs using 10^8 CFU/ml inoculum; assay type: functional; outline: as §2
[10] = system: Staphylococcus aureus; assay: T>MIC in methicillin-resistant Staphylococcus aureus 33820 infected in vitro pharmacokinetic model at 750 mg, iv every 8 hrs; assay type: functional
[11] = system: Staphylococcus aureus; assay: Antibacterial activity against methicillin-resistant Staphylococcus aureus 33922 in in vitro pharmacokinetic model assessed as viable count at 4 times of MIC; assay type: functional
[12] = system: Staphylococcus aureus; assay: Antibacterial activity against methicillin-resistant Staphylococcus aureus 33820 in in vitro pharmacokinetic model assessed as viable count at 4 times of MIC; assay type: functional
Outline: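 Population analysis before drug exposure (time 0). Model samples were plated on nutrient agar without drug and with tomopenem at 2×, 4× and 6× MIC (10% MHB MIC), and growth was recorded as log CFU/ml. Detection limit 2 log10.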

[13] = system: Staphylococcus aureus; assay: Antibacterial activity against methicillin-sensitive Staphylococcus aureus 5956 infected in in vitro pharmacokinetic model assessed as reduction in viable count at 750 mg, iv every 8 hrs measured after 12 hrs using 10^6 CFU/ml inoculum; assay type: functional
[14] = system: Staphylococcus aureus; assay: Antibacterial activity against methicillin-sensitive Staphylococcus aureus 5956 infected in in vitro pharmacokinetic model assessed as reduction in viable count at 750 mg, iv every 8 hrs measured after 48 hrs using 10^6 CFU/ml inoculum; assay type: functional
[15] = system: Staphylococcus aureus; assay: Antibacterial activity against methicillin-resistant Staphylococcus aureus 33827 infected in in vitro pharmacokinetic model assessed as reduction in viable count at 750 mg, iv every 8 hrs measured after 48 hrs using 10^6 CFU/ml inoculum; assay type: functional; outline: as §2
[16] = system: Staphylococcus aureus; assay: Antibacterial activity against methicillin-resistant Staphylococcus aureus 33827 assessed as viable count at 4 times of MIC after 24 hrs using 10^6 CFU/ml inoculum; assay type: functional, organism-based
[17] = system: Staphylococcus aureus; assay: T>MIC for static effect in methicillin-resistant Staphylococcus aureus 33829 in in vitro pharmacokinetic model after 24 hrs using 10^6 CFU/ml inoculum; assay type: functional
[18] = system: Staphylococcus aureus; assay: T>MIC for static effect in methicillin-resistant Staphylococcus aureus 33815 in in vitro pharmacokinetic model after 24 hrs using 10^6 CFU/ml inoculum; assay type: functional
[19] = system: Staphylococcus aureus; assay: T>MIC for 1-log drop in count in methicillin-resistant Staphylococcus aureus 33815 in in vitro pharmacokinetic model after 24 hrs using 10^6 CFU/ml inoculum; assay type: functional
[20] = system: Staphylococcus aureus; assay: T>MIC for 3-log drop in count in methicillin-resistant Staphylococcus aureus 33820 in in vitro pharmacokinetic model after 24 hrs using 10^6 CFU/ml inoculum; assay type: functional
[21] = system: Staphylococcus aureus; assay: T>MIC for 4-log drop in count in methicillin-resistant Staphylococcus aureus 33827 in in vitro pharmacokinetic model after 24 hrs using 10^6 CFU/ml inoculum; assay type: functional
[22] = system: Staphylococcus aureus; assay: T>MIC for 3-log drop in count in methicillin-resistant Staphylococcus aureus 33827 in in vitro pharmacokinetic model after 24 hrs using 10^8 CFU/ml inoculum; assay type: functional
[23] = system: Staphylococcus aureus; assay: T>MIC for 3-log drop in count in methicillin-resistant Staphylococcus aureus 33815 in in vitro pharmacokinetic model after 24 hrs using 10^8 CFU/ml inoculum; assay type: functional
[24] = system: Staphylococcus aureus; assay: Antibacterial activity against methicillin-resistant Staphylococcus aureus 33921 infected in in vitro pharmacokinetic model assessed as reduction in viable count at 1500 mg, iv every 8 hrs measured after 12 hrs using 10^6 CFU/ml inoculum; assay type: functional; outline: as §2
[25] = system: Staphylococcus aureus; assay: Antibacterial activity against methicillin-resistant Staphylococcus aureus 33922 infected in in vitro pharmacokinetic model assessed as reduction in viable count at 1500 mg, iv every 8 hrs measured after 12 hrs using 10^6 CFU/ml inoculum; assay type: functional
[26] = system: Staphylococcus aureus; assay: Antibacterial activity against methicillin-resistant Staphylococcus aureus 33815 infected in in vitro pharmacokinetic model assessed as reduction in viable count at 1500 mg, iv every 8 hrs measured after 12 hrs using 10^6 CFU/ml inoculum; assay type: functional
Outline: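 Log change in viable count from time zero to 12 h, β-lactamase-neutralised spiral plating, detection limit 10^2 CFU/ml, at least triplicate.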

[27] = system: Staphylococcus aureus; assay: Antibacterial activity against methicillin-resistant Staphylococcus aureus 33829 infected in in vitro pharmacokinetic model assessed as reduction in viable count at 1500 mg, iv every 8 hrs measured after 24 hrs using 10^6 CFU/ml inoculum; assay type: functional; outline: as §2
[28] = system: Staphylococcus aureus; assay: Antibacterial activity against methicillin-resistant Staphylococcus aureus 33829 infected in in vitro pharmacokinetic model assessed as reduction in viable count at 1500 mg, iv every 8 hrs measured after 48 hrs using 10^6 CFU/ml inoculum; assay type: functional; outline: as §2

C[C@@H](O)[C@H]1C(=O)N2C(C(=O)O)=C(S[C@H]3C[C@@H](C(=O)N4CC[C@H](NC(=O)CNC(=N)N)C4)N(C)C3)[C@H](C)[C@H]12 [TOMOPENEM]
AUBC [1]: 27.4 log10CFU/ml.hr
AUBC [2]: 23.4 log10CFU/ml.hr
log10CFU/ml [3]: 5.9
log10CFU/ml [4]: 1.5
MIC [5]: 2 µg/mL (≈ 3.72 µM)
MIC [6]: 0.04 µg/mL (≈ 0.0744 µM)
MIC [7]: 6 µg/mL (≈ 11.2 µM)
Time [8]: 12 h
Time [9]: 12 h
fT>MIC [10]: 73%
log10CFU/ml [11]: 6
log10CFU/ml [12]: <2
log10CFU/ml [13]: 4.1
log10CFU/ml [14]: 4.5
log10CFU/ml [15]: 3.3
Activity [16]: inactive
fT>MIC [17]: 12.1%
fT>MIC [18]: 5.3%
fT>MIC [19]: 8.6%
fT>MIC [20]: 20.4%
fT>MIC [21]: 61%
fT>MIC [22]: 59.3%
fT>MIC [23]: 3.3%
log10CFU/ml [24]: 3
log10CFU/ml [25]: 4.2
log10CFU/ml [26]: 4.2
log10CFU/ml [27]: 4.2
log10CFU/ml [28]: 3.8
